Screens from PubChem BioAssay.
FLuc inh counter = counter-screen for luciferase assay inhibitors: firefly luciferase inhibition; ATPLite firefly luciferase biochemical luminescence, 10 min; inhibition, % at 10 µM; P08659; 200,000 compounds, 1.5% hits; AID 1006;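 active = inhibition above about 50% when tested at 10 µM, limit read from the data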
Target sequence (P08659 whole entry, looked up): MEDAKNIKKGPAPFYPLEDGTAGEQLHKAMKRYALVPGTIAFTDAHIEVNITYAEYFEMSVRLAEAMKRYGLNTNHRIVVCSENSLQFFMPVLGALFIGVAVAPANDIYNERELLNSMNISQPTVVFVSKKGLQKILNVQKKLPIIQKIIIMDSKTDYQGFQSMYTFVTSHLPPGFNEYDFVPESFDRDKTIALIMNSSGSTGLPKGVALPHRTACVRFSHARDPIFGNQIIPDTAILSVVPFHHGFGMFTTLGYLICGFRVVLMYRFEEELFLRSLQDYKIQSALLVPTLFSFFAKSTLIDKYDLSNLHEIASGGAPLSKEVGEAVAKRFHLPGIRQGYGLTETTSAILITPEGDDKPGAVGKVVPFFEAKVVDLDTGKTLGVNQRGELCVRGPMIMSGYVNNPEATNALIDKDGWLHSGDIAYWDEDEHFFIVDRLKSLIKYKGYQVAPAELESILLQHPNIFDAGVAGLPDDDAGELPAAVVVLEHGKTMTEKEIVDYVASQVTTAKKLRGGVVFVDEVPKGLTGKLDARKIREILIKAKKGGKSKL
STAT1 blocker = reduces IFN-gamma driven STAT1 reporter signal; NIH 3T3 STAT1-luciferase reporter, luminescence; 200,000 compounds, 0.35% hits; inhibition, % at 5.5 µM; AID 920;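 active = inhibition above a set limit, the mean inhibition across all tested compounds plus 3 SD, cut at about 34% in these data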;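 also: 0% = IFN-gamma with DMSO and 100% = IFN-gamma with 300 µM nifuroxazide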
FLuc act counter = affects firefly luciferase, flagging false hits in luciferase stimulation screens | P08659 | ATPlite luciferase biochemical, luminescence, 10 min; 0 = ATP-free wells, 1 = DMSO control | activation factor at 10 µM | 200,000 tested, under 10 active | AID 1027;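 active = luciferase activation factor, scaled between plate controls, of at least 2 with compound at 10 µM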
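Assay system – cell-free luciferase reagent · Medium – PBS-based ATP solution · Dosing – test compounds dosed from 2 mM stocks in 100% DMSO · Timing – 10 min, room temperature · Technique – light output (luminescence) · Measure – luminescence gain marking luciferase activators · Controls – No-ATP low control, compound-free enzyme-plus-ATP high control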
STAT3 inh = reduces IL-6 driven STAT3 reporter signal | U3A cells, IL-6 STAT3-luciferase reporter, luminescence; host cell line lacks STAT1 | inhibition, % at 5.5 µM | 190,000 compounds, 0.89% hits | AID 862;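 active = inhibition above the mean inhibition across all screened compounds plus 3 SD, cut at about 44% in these data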;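 also: 0% = DMSO only wells and 100% = 100 µM nifuroxazide control wells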
STAT1 act = increases IFN-gamma driven STAT1 reporter signal; AID 932; activation (% of control), % at 5.5 µM; NIH 3T3 STAT1-luciferase reporter, luminescence; 100% = IFN-gamma alone, no compound; 200,000 compounds, 2.6% hits;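 active = activation above the screen-wide mean activation plus 3 SD, cut at about 130% in these data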;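 also: raw ratio to IFN-gamma control signal so 100% means no change and 0% no light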
STAT3 activator = activators of IL-6 induced STAT3 signaling | U3A cells, IL-6 STAT3-luciferase reporter, luminescence; 100% = signal with IL-6 EC80 alone | activation (% of control), % at 5.6 µM | 190,000 compounds, 0.91% hits | AID 871;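 active = activation above the screen-wide mean of compound activation plus 3 SD, cut at about 130% in these data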;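 also: 0% = background luminescence of wells with medium and substrate only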
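Material: human STAT1-deficient U3A cells with stable STAT3-luciferase reporter / Probe or stimulus: IL-6 stimulus at 33 ng/mL final / Schedule: 1 h compound pre-exposure, 6 h IL-6 stimulation, 37 °C / Technique: luminescence / Read-out basis: percent of IL-6-only median luminescence / Control set: IL-6-only high control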
STAT1 activ conf = confirmation of STAT1 signaling activators; activation (% of control), % at 5.7 µM; shares compounds with STAT1 act; AID 1262; 1,200 compounds, 97% hits; NIH 3T3 STAT1-luciferase reporter, IFN-gamma potentiation, luminescence; 100% = IFN-gamma EC80 alone, no compound;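 active = activation above a set limit carried over from the earlier primary STAT1 screen, cut at about 140% in these data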;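 also: simple ratio to median IFN-gamma plus DMSO wells so 0% means no light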
NFkB act STAT1ct = activates NF-kappaB, counter-screen to STAT1 activators | shares compounds with STAT1 act | HEK293T NF-kB luciferase reporter, TNF-alpha stimulated, luminescence; 100% = TNF-alpha with vehicle only | activation (% of control), % at 5.7 µM | 1,200 compounds, 43% hits | AID 1306;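 active = activation above the mean of solvent-only control wells plus 3 SD, set per campaign, cut at about 130% in these data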;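 also: TNF-alpha given at a submaximal dose yielding about 80% of full reporter signal; values are well signal over median control so 100% means no change and 0% no light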
STAT3 act 2 = counter-screen for STAT1 activators: human STAT3 activation; 1,200 compounds, 46% hits; activation (% of control), % at 5.7 µM; shares compounds with STAT1 act; U3A cells STAT3-luciferase reporter, IL-6, luminescence; cells lack STAT1; 100 = IL-6 alone, no compound effect;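 active = activation above the solvent-only control well mean plus 3 SD, set per plate batch, cut at about 110% in these data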;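 also: 0% = no luminescence and 100% = median IL-6 plus DMSO wells; higher means more STAT3 reporter activation so hits are non-selective activators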
Starred values were filed as active, the others as inactive; x = no result given. A selection: hits, their analogues and other compounds. The true share with any hit is near 4.9%.

SMILES	FLuc inh counter	STAT1 blocker	FLuc act counter	STAT3 inh	STAT1 act	STAT3 activator	STAT1 activ conf	NFkB act STAT1ct	STAT3 act 2
COC(=O)c1ccccc1N/C=C/C(=O)c1ccc(Br)cc1	1	-25	1	2	123	96	x	x	x
COc1ccc(NC(=O)C(=S)NC2CCCCC2)cc1	24	-67	0.8	-11	158*	110	194*	138*	115*
CCOC(=O)c1c(NC(=O)CSC2=NN3CCCC(=O)N=C3S2)sc2c1CCCCC2	-2	-6	1	-3	106	102	x	x	x
Cc1nnc(SCC(=O)Nc2ccc(-c3nc4ccccc4s3)cc2)s1	80*	-63	0.2	-8	156*	105	243*	109	86
Cc1c(-c2ccccc2)[nH]n2c(=O)c3c(nc12)CCCC3	11	-62	0.9	-23	155*	122	174*	130	117*
Cc1nc2ccc(Cl)cc2nc(C)/c1=N\O	-6	-57	1.1	4	152*	100	144*	126	120*
O=C(c1ccc(NS(=O)(=O)c2ccccc2)cc1)N1CCN(Cc2ccc3c(c2)OCO3)CC1	-10	1	1.1	11	99	92	x	x	x
COCCSc1ccccc1C(=O)Nc1ccc2c(c1)OCCO2	-9	-4	1.1	6	104	97	x	x	x
CC1CC1C(=O)Nc1cc(S(=O)(=O)N2CCOCC2)ccc1N1CCCC1 (stereo not given)	-5	6	1	5	94	100	x	x	x
CN1C(=O)S/C(=C\c2ccc(-n3cncn3)cc2)C1=O	-1	-8	1	13	105	93	x	x	x
COc1ccc(S(=O)(=O)Nc2ccc(NC(C)=O)cc2)cc1[N+](=O)[O-]	-4	2	1	4	96	99	x	x	x
COc1ccc(N/C=C/C(=O)c2ccc(C)cc2)c([N+](=O)[O-])c1	x	-57	x	27	153*	80	218*	121	99
COc1cccc(NC(=O)Nc2ccc(C(C)(C)C)cc2)c1	41	-57	0.6	4	151*	103	178*	129	110
CC1CCc2c(sc(NC(=O)C3CCCO3)c2C#N)C1 (stereo not given)	15	-58	0.9	-8	154*	108	169*	134*	114*
O=C(/C=C/c1ccc(F)cc1)Nc1nc2ccccc2[nH]1	22	-60	0.8	12	154*	92	189*	119	91
Cc1cc(/C=C(\C#N)C(=O)NCc2cccs2)c(C)n1-c1ccccc1F	49	-56	0.5	-5	151*	108	169*	130	121*
O=c1oc2ccccc2cc1-c1nnc(NCc2ccco2)s1	14	-66	0.9	12	154*	91	188*	139*	112*
c1ccc(OCc2nc(-c3ccncc3)no2)cc1	5	-27	0.9	6	123	97	x	x	x
Nc1c(C(=O)c2ccccc2)oc2ccc(Br)cc12	4	-61	1	-28	155*	128	188*	136*	130*
COC(=O)c1ccc(=O)n(CC(=O)c2ccc(Cl)cc2)c1	-5	-1	1.1	9	102	100	x	x	x
COc1cccc(-c2nc(-c3ccc(NC(=O)c4cccnc4)cc3)no2)c1	-3	-3	1	12	102	95	x	x	x
O=C(CCCc1c[nH]c2ccccc12)NCc1cccs1	1	-6	1	13	106	91	x	x	x
O=C1CC(/C=C/c2ccc(Cl)cc2)=Nc2ccccc2N1	48	-83	0.5	-8	177*	108	198*	145*	120*
O=C(Oc1ccc(-c2cnc3ccccc3n2)cc1)c1ccco1	38	-60	0.6	40	155*	66	190*	103	102
CCN(CC)c1ccc(/C=N/N(c2ccccc2)c2ccccc2)c(O)c1	-2	5	1	-19	95	116	x	x	x
SMILES	FLuc inh counter	STAT1 blocker	FLuc act counter	STAT3 inh	STAT1 act	STAT3 activator	STAT1 activ conf	NFkB act STAT1ct	STAT3 act 2
COc1ccc(-c2ccc3ccccc3n2)cc1OC	15	-78	0.8	0	170*	106	195*	136*	111*
S=C(Nc1ccccc1Cl)NC1CCCCCC1	2	-7	1	10	106	98	x	x	x
CCn1cc(CNC(=O)/C=C/c2ccc([N+](=O)[O-])cc2)cn1	-4	0	1	4	100	96	x	x	x
COc1ccc(CCNC(=O)c2ccc3c(SCC(=O)O)c4c(nc3c2)CCCC4)cc1OC	-1	-2	1	2	101	100	x	x	x
O=[N+]([O-])c1nn(-c2ccc(Cl)cc2)n(O)c1=NCc1ccncc1	-9	-11	1.1	17	110	88	x	x	x
CC(C)(C)C(=O)Nc1ccc(C(=O)OC2CCCCC2)cc1	-2	-67	1	-37	162*	128	219*	145*	133*
CCN(CC)C1=CC(=[N+]2CCCC2)CC(C)(C)C1	-2	21	1	30	81	77	x	x	x
Cc1ccc(-c2nc3ccc(C(=O)O)cc3nc2-c2ccc(C)cc2)cc1	-5	15	1.1	-6	86	110	x	x	x
COCCNc1nc(-c2ccc(OC)cc2)c(-c2ccc(OC)cc2)s1	-1	9	1	12	91	96	x	x	x
CC(=O)c1cccc(NC(=O)c2ccc(OC3CSC3)cc2)c1	23	-16	0.8	21	112	89	x	x	x
COc1ccc(NC(=O)c2cc(F)cc(F)c2)cc1Cl	-2	-26	1	9	124	93	x	x	x
Cc1ccnc(N=Cc2c(O)ccc3oc4c(c23)CCCC4)c1	-2	0	1	1	102	97	x	x	x
COc1ccccc1-c1noc(-c2ccccc2)n1	44	-83	0.6	6	176*	98	213*	142*	116*
COc1ccc(C(=O)Nc2ccc(SC(F)F)cc2)cc1	19	-72	0.8	5	164*	94	182*	141*	89
O=C(NCCC1=CCCCC1)c1ccc([N+](=O)[O-])cc1	21	-57	0.8	13	151*	91	189*	118	160*
CCOC(=O)c1sc(NC(=O)Nc2ccc(F)cc2)nc1C	59*	-67	0.4	-6	160*	103	236*	135*	112*
